Laboratory results: ChEMBL document CHEMBL2163340, “Fluostatins I-K from the South China Sea-derived micromonospora rosaria SCSIO N160” (J Nat Prod, 2012)
Values after ≈ are worked out from the molar mass of the structure shown.

Columns and labels:
MCF7 = assay: Cytotoxicity against human MCF7 cells by SRB assay; type: functional, cell-based
In short: (§1)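 Sulforhodamine B assay following a previously described protocol, run on three human tumour lines: MCF-7 (breast adenocarcinoma), NCI-H460 (non-small-cell lung cancer) and SF-268 (glioma). Activity was reported as IC50.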

NCI-H460 = assay: Cytotoxicity against human NCI-H460 cells by SRB assay; type: functional, cell-based; in short: as §1
SF-268 = assay: Cytotoxicity against human SF268 cells by SRB assay; type: functional, cell-based; in short: as §1
Candida albicans = assay: Antifungal activity against Candida albicans ATCC 10231 after 18 hrs by broth microdilution method; type: functional; details: ATCC 10231, 18 h
In short: (§2)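 Broth microdilution. Pre-cultures were grown 16 h on a rotary shaker: the bacteria at 37 °C and C. albicans at 28 °C. Each was adjusted with sterile medium to OD600 0.04–0.06, diluted a further 10-fold, and dispensed to plates. Compounds were serially diluted from 64 to 0.125 μg/mL in duplicate. OD600 was read after 18 h. MIC was the lowest concentration completely inhibiting visible growth, taken from two independent experiments.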

Bacillus subtilis = assay: Antibacterial activity against Bacillus subtilis SCSIO BS01 after 18 hrs by broth microdilution method; type: functional; details: SCSIO BS01, 18 h; in short: as §2
Bacillus thuringiensis = assay: Antibacterial activity against Bacillus thuringiensis SCSIO BT01 after 18 hrs by broth microdilution method; type: functional; details: SCSIO BT01, 18 h; in short: as §2
Staphylococcus aureus = assay: Antibacterial activity against Staphylococcus aureus ATCC 29213 after 18 hrs by broth microdilution method; type: functional; details: ATCC 29213, 18 h; in short: as §2
Escherichia coli = assay: Antibacterial activity against Escherichia coli ATCC 25922 after 18 hrs by broth microdilution method; type: functional; details: ATCC 25922, 18 h; in short: as §2

Structure (SMILES) | IC50 (MCF7) [µM] | IC50 (NCI-H460) [µM] | IC50 (SF-268) [µM] | MIC (Candida albicans) [µg/mL] | MIC (Bacillus subtilis) [µg/mL] | MIC (Bacillus thuringiensis) [µg/mL] | MIC (Staphylococcus aureus) [µg/mL] | MIC (Escherichia coli) [µg/mL]
Cc1cc(O)c2c3c(ncc2c1)C(=O)c1c(O)cccc1C3=O [PHENANTHROVIRIDONE] | 0.17 | 2.18 | 0.09 | > 64 | 64 (≈ 210 µM) | 4 (≈ 13.1 µM) | 0.25 (≈ 0.819 µM) | 32 (≈ 105 µM)
CO[C@@H]1c2c(cc(O)c3c2C(=O)c2cccc(O)c2-3)C(=O)[C@@]2(C)O[C@@H]12 [FLUOSTATIN F] | > 100 | > 100 | > 100 | > 64 | > 64 | > 64 | 32 (≈ 94.6 µM) | > 64
C[C@]12O[C@H]1[C@H](O)c1c(cc(O)c3c1C(=O)c1cccc(O)c1-3)C2=O [FLUOSTATINS C] | > 100 | > 100 | > 100 | > 64 | > 64 | > 64 | 16 (≈ 49.3 µM) | > 64
C[C@]1(Cl)C(=O)c2cc(O)c3c(c2[C@@H](O)[C@@H]1O)C(=O)c1cccc(O)c1-3 [FLUOSTATIN E] | > 100 | > 100 | > 100 | > 64 | > 64 | > 64 | > 64 | > 64
C[C@]1(O)CC(=O)c2c(cc(O)c3c2C(=O)c2cccc(O)c2C3=O)C1 [RABELOMYCIN] | 4.28 | 9.91 | 5.54 | > 64 | 16 (≈ 47.3 µM) | 8 (≈ 23.6 µM) | 1 (≈ 2.96 µM) | 16 (≈ 47.3 µM)
CC(C)C(=O)O[C@@H]1c2c(cc(O)c3c2C(=O)c2cccc(O)c2-3)C(=O)[C@H](C)[C@H]1O [FLUOSTATIN I] | > 100 | > 100 | > 100 | > 64 | > 64 | > 64 | > 64 | > 64
C[C@]1(O)C=Cc2c(cc(O)c3c2C(=O)c2cccc(O)c2-3)C1=O [FLUOSTATIN K] | > 100 | > 100 | > 100 | > 64 | > 64 | > 64 | > 64 | > 64
CC(C)C(=O)O[C@@H]1c2c(cc(O)c3c2C(=O)c2cccc(O)c2-3)C(=O)[C@@]2(C)O[C@@H]12 [FLUOSTATIN D] | > 100 | > 100 | > 100 | > 64 | > 64 | > 64 | > 64 | > 64
CCC(C)C(=O)O[C@@H]1c2c(cc(O)c3c2C(=O)c2cccc(O)c2-3)C(=O)[C@@]2(C)O[C@@H]12 (some centres not stated) [FLUOSTATIN J] | > 100 | > 100 | > 100 | > 64 | > 64 | > 64 | > 64 | > 64
